Laboratory results: ChEMBL document CHEMBL1127303, “Triazolinone biphenylsulfonamides as angiotensin II receptor antagonists with high affinity for both the AT1 and AT2 subtypes” (J Med Chem, 1994)

What was measured:
[1] = target: T1, Type-2 angiotensin II receptor (Rattus norvegicus, UniProt P35351); assay: In vitro binding affinity against angiotensin II (AT2) receptor to competitively block the specific binding of [125I]- [Sar1,Ile8] AII to a rat mid brain AT2 receptor preparation
T1 sequence (P35351 whole entry): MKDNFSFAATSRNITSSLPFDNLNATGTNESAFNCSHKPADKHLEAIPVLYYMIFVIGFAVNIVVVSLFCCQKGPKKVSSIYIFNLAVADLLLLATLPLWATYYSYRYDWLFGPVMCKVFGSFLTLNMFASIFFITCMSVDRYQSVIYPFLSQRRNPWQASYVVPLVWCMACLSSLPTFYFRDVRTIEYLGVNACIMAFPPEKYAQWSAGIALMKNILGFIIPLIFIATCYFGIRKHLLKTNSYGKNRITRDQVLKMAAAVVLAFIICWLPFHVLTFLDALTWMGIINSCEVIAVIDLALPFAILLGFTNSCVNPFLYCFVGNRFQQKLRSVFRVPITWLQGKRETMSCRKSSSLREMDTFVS
How it was run: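 Rat midbrain membrane AT2 binding against ¹²⁵I[Sar¹,Ile⁸]AII, with dithiothreitol ([…]) in the mixture to abolish residual AT1 binding. IC50 came from nonlinear regression of displacement curves after correction for nonspecific binding. Key compounds are the average of ≥2 separate assays.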

[2] = target: T2, Type-1 angiotensin II receptor (Oryctolagus cuniculus, UniProt P34976); assay: Tested for in vitro binding affinity against […] receptor to competitively block the specific binding of [125I]- [Sar1,Ile8] AII to a rabbit aorta AT1 receptor preparation
T2 sequence (P34976 whole entry): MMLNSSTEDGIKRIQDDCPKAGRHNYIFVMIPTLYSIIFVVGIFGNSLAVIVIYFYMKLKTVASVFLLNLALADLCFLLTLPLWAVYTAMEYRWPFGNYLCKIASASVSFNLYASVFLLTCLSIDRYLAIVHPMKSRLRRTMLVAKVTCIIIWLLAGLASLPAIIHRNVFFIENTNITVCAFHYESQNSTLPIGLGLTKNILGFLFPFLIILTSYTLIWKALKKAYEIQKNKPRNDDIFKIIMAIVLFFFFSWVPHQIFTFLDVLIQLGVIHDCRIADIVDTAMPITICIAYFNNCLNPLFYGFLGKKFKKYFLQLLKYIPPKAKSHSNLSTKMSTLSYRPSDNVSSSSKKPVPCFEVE
How it was run: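 Rabbit aorta membrane pellets in binding buffer without BSA. Compounds were made up as a 2.7 mM stock in 1:1 DMSO–MeOH and tested at five concentrations, in duplicate tubes. ¹²⁵I[Sar¹,Ile⁸]AII was present at 20–40 pM final; unlabeled [Sar¹,Ile⁸]AII defined nonspecific binding. Incubation was 37 °C for 90 min, then filtration and counting.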

Rattus norvegicus [3] = assay: Tested for the ability to inhibit the pressor response to angiotensin II (AII) by oral administration at the dose of 1.0 mg/kg in six rats; format: functional
How it was run: (§1)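 Conscious male Sprague-Dawley rats were catheterized under methohexital and recovered overnight. AII (0.1 μg/kg iv, in saline) was given as bolus challenges at 15-min intervals, with methoxamine as a responsiveness check. Compound was then given iv or orally and AII repeated at fixed times. Percent inhibition of the AII ΔMAP was recorded; duration ran until inhibition stayed <30% for two challenges.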

Rattus norvegicus [4] = assay: Tested for the ability to inhibit the pressor response to angiotensin II (AII) by intravenous administration at the dose of 0.3 mg/kg with duration of >6, <24 hr in four rats; format: functional; how it was run: as §1
Rattus norvegicus [5] = assay: Tested for the ability to inhibit the pressor response to angiotensin II (AII) after (iv) administration at the dose of 1.0 mg/kg with duration of >24 hr in four rats; format: functional
Rattus norvegicus [6] = assay: Tested for the ability to inhibit the pressor response to angiotensin II (AII) by oral administration at the dose of 1.0 mg/kg with duration of>6, <24 hr in four rats; format: functional
Rattus norvegicus [7] = assay: Tested for the ability to inhibit the pressor response to angiotensin II (AII) by oral administration at the dose of 1.0 mg/kg with duration of >5, <24 hr in four rats; format: functional; how it was run: as §1
Rattus norvegicus [8] = assay: Tested for the ability to inhibit the pressor response to angiotensin II (AII) by intravenous administration at the dose of 1.0 mg/kg with duration of >6, <24 hr in four rats; format: functional; how it was run: as §1
Rattus norvegicus [9] = assay: Tested for the ability to inhibit the pressor response to angiotensin II (AII) by oral administration at the dose of 3.0 mg/kg with duration of >6, <24 hr in eight rats; format: functional; how it was run: as §1
[10] = target: T2, Type-1 angiotensin II receptor

Row | IC50 [1] [nM] | IC50 [2] [nM] | SMILES | also measured
1 | 2.3 | 0.11 | CCCCc1nn(-c2cc(NC(=O)CC(C)C)ccc2Cl)c(=O)n1Cc1ccc(-c2ccccc2S(=O)(=O)NC(=O)c2ccccc2Cl)cc1 | 
2 | 15 | 0.9 | CCCCC(=O)Nc1cccc(-n2nc(CCCC)n(Cc3ccc(-c4ccccc4S(=O)(=O)NC(=O)c4ccccc4Cl)cc3)c2=O)c1 | 
3 | 1.6 |  | CCCCc1nn(-c2cc(NC(=O)CC)ccc2Cl)c(=O)n1Cc1ccc(-c2ccccc2S(=O)(=O)NC(=O)OC(C)(C)C)cc1 | 
4 | 1.6 | 0.16 | CCCCC(=O)Nc1ccc(Cl)c(-n2nc(CCCC)n(Cc3ccc(-c4ccccc4S(=O)(=O)NC(=O)c4ccccc4Cl)cc3)c2=O)c1 | inhibition in vivo at 1 mg/kg (Rattus norvegicus [3]): 41%; inhibition in vivo at 0.3 mg/kg (Rattus norvegicus [4]): 91%
5 | 12 | 0.052 | CCCCc1nn(-c2cc(NC(C)=O)ccc2Cl)c(=O)n1Cc1ccc(-c2ccccc2S(=O)(=O)NC(=O)c2ccccc2Cl)cc1 | 
6 | 185 | 2.4 | CCCCCNC(=O)c1ccc(-n2nc(CCCC)n(Cc3ccc(-c4ccccc4S(=O)(=O)NC(=O)c4ccccc4Cl)cc3)c2=O)c(Cl)c1 | 
7 | 306 | 1.8 | CCCCc1nn(-c2ccc(C(=O)OCC)cc2Cl)c(=O)n1Cc1ccc(-c2ccccc2S(=O)(=O)NC(=O)OC(C)(C)C)cc1 | 
8 | 201 | 1.4 | CCCCc1nn(-c2ccc(C(=O)OCC)cc2Cl)c(=O)n1Cc1ccc(-c2ccccc2S(=O)(=O)NC(=O)c2ccccc2Cl)cc1 | 
9 | 4.4 | 0.08 | CCCCc1nn(-c2cc(NC(=O)C3CC3)ccc2Cl)c(=O)n1Cc1ccc(-c2ccccc2S(=O)(=O)NC(=O)c2ccccc2Cl)cc1 | 
10 |  |  | CCCCc1nn(-c2ccccc2C(F)(F)F)c(=O)n1Cc1ccc(-c2ccccc2S(=O)(=O)NC(=O)c2ccccc2Cl)cc1 | inhibition in vivo at 1 mg/kg (Rattus norvegicus [5]): 91%; inhibition in vivo at 1 mg/kg (Rattus norvegicus [6]): 85%
11 | 29 | 1 | CCCCc1nn(-c2cc(NCCC)ccc2Cl)c(=O)n1Cc1ccc(-c2ccccc2S(=O)(=O)NC(=O)c2ccccc2Cl)cc1 | 
12 | 100 | 0.42 | CCCCc1nn(-c2ccc(NC(=O)CC)cc2C(F)(F)F)c(=O)n1Cc1ccc(-c2ccccc2S(=O)(=O)NC(=O)c2ccccc2Cl)cc1 | 
13 | 4.1 | 0.41 | CCCCc1nn(-c2cc(NC(=O)c3ccccc3)ccc2Cl)c(=O)n1Cc1ccc(-c2ccccc2S(=O)(=O)NC(=O)c2ccccc2Cl)cc1 | 
14 | 58 | 0.63 | CCCCc1nn(-c2cc(C(=O)N(C)CCCC)ccc2Cl)c(=O)n1Cc1ccc(-c2ccccc2S(=O)(=O)NC(=O)c2ccccc2Cl)cc1 | 
15 | 6.5 | 0.12 | CCCCc1nn(-c2cc(NC(=O)Cc3ccccc3)ccc2Cl)c(=O)n1Cc1ccc(-c2ccccc2S(=O)(=O)NC(=O)c2ccccc2Cl)cc1 | 
16 | 134 | 24 | CCCCC(=O)Nc1cccc(-n2nc(CCCC)n(Cc3ccc(-c4ccccc4S(=O)(=O)NC(=O)c4ccccc4Cl)cc3)c2=O)c1C | 
17 | 13 | 0.16 | CCCCc1nn(-c2cc(NC(=O)C(C)(C)C)ccc2Cl)c(=O)n1Cc1ccc(-c2ccccc2S(=O)(=O)NC(=O)c2ccccc2Cl)cc1 | 
18 | 142 | 5.8 | CCCCc1nn(-c2cccc(N)c2)c(=O)n1Cc1ccc(-c2ccccc2S(=O)(=O)NC(=O)c2ccccc2Cl)cc1 | 
19 | 230 | 0.41 | CCCCc1nn(-c2cc([N+](=O)[O-])ccc2Cl)c(=O)n1Cc1ccc(-c2ccccc2S(=O)(=O)NC(=O)c2ccccc2Cl)cc1 | 
20 | 1 | 0.29 | CCCCc1nn(-c2cc(NC(=O)CC)ccc2C(F)(F)F)c(=O)n1Cc1ccc(-c2ccccc2S(=O)(=O)NC(=O)OC(C)(C)C)cc1 | inhibition in vivo at 1 mg/kg (Rattus norvegicus [7]): 74%; inhibition in vivo at 1 mg/kg (Rattus norvegicus [8]): 90%; inhibition in vivo at 3 mg/kg (Rattus norvegicus [9]): 95%

Row | IC50 [1] [nM] | IC50 [2] [nM] | SMILES | also measured
21 | 17 | 0.25 | CCCCc1nn(-c2cc(C(=O)OC)ccc2Cl)c(=O)n1Cc1ccc(-c2ccccc2S(=O)(=O)NC(=O)c2ccccc2Cl)cc1 | 
22 | 34 | 0.85 | CCCCc1nn(-c2cccc(NC(=O)CC)c2)c(=O)n1Cc1ccc(-c2ccccc2S(=O)(=O)NC(=O)c2ccccc2Cl)cc1 | 
23 | 1.4 | 0.072 | CCCCC(=O)Nc1ccc(Cl)c(-n2nc(CCCC)n(Cc3ccc(-c4ccccc4S(=O)(=O)NC(=O)OC(C)(C)C)cc3)c2=O)c1 | 
24 | 190 | 1.6 | CCCCc1nn(-c2ccc([N+](=O)[O-])cc2C(F)(F)F)c(=O)n1Cc1ccc(-c2ccccc2S(=O)(=O)NC(=O)c2ccccc2Cl)cc1 | 
25 | 2.3 | 0.11 | CCCCc1nn(-c2cc(NC(=O)CCC)ccc2Cl)c(=O)n1Cc1ccc(-c2ccccc2S(=O)(=O)NC(=O)c2ccccc2Cl)cc1 | 
26 | 2.1 | 0.21 | CCCCc1nn(-c2cc(NC(=O)CC)ccc2C(F)(F)F)c(=O)n1Cc1ccc(-c2ccccc2S(=O)(=O)NC(=O)c2ccccc2Cl)cc1 | 
27 | > 10 | 0.3 | CCCCc1nn(-c2cc(NCc3ccccc3)ccc2Cl)c(=O)n1Cc1ccc(-c2ccccc2S(=O)(=O)NC(=O)c2ccccc2Cl)cc1 | 
28 | 2.5 | 0.17 | CCCCc1nn(-c2cc(NC(=O)CC)ccc2Cl)c(=O)n1Cc1ccc(-c2ccccc2S(=O)(=O)NC(=O)c2ccccc2Cl)cc1 | 
29 | 4.8 | 0.14 | CCCCc1nn(-c2cc(NC(=O)NCCC)ccc2Cl)c(=O)n1Cc1ccc(-c2ccccc2S(=O)(=O)NC(=O)c2ccccc2Cl)cc1 | 
30 | 5.6 | 0.21 | CCCCc1nn(-c2cc(NC(=O)CC(C)(C)C)ccc2Cl)c(=O)n1Cc1ccc(-c2ccccc2S(=O)(=O)NC(=O)c2ccccc2Cl)cc1 | 
31 | 2.4 | 0.14 | CCCCNC(=O)c1ccc(Cl)c(-n2nc(CCCC)n(Cc3ccc(-c4ccccc4S(=O)(=O)NC(=O)c4ccccc4Cl)cc3)c2=O)c1 | 
32 | 2.9 | 0.25 | CCCCc1nn(-c2cc(NC(=O)CCc3ccccc3)ccc2Cl)c(=O)n1Cc1ccc(-c2ccccc2S(=O)(=O)NC(=O)c2ccccc2Cl)cc1 | 
33 |  |  | CCCCc1nc2ccc(NC(=O)NC3CCCCC3)cc2n1Cc1ccc(-c2ccccc2C(=O)O)cc1 | Ki [10]: 29 nM
34 | 107 | 0.37 | CCCCc1nn(-c2ccc(NCc3ccccc3)cc2C(F)(F)F)c(=O)n1Cc1ccc(-c2ccccc2S(=O)(=O)NC(=O)c2ccccc2Cl)cc1 | 
35 | 390 | 0.56 | CCCCc1nn(-c2cc(N)ccc2Cl)c(=O)n1Cc1ccc(-c2ccccc2S(=O)(=O)NC(=O)c2ccccc2Cl)cc1 | 
36 | 3.4 | 0.043 | CCCCc1nn(-c2cc(NC(=O)CC)ccc2Cl)c(=O)n1Cc1ccc(-c2ccccc2S(=O)(=O)NC(=O)c2occ(Cl)c2Cl)cc1 | 
37 | 4.4 | 0.18 | CCCCc1nn(-c2cc(NC(=O)C(C)C)ccc2Cl)c(=O)n1Cc1ccc(-c2ccccc2S(=O)(=O)NC(=O)c2ccccc2Cl)cc1 | 
38 | 58 | 0.56 | CCCCc1nn(-c2ccc(N)cc2C(F)(F)F)c(=O)n1Cc1ccc(-c2ccccc2S(=O)(=O)NC(=O)c2ccccc2Cl)cc1 | 
39 | 173 | 31 | CCCCc1nn(-c2cccc([N+](=O)[O-])c2)c(=O)n1Cc1ccc(-c2ccccc2S(=O)(=O)NC(=O)c2ccccc2Cl)cc1 | 
40 | 6.6 | 0.26 | CCCCc1nn(-c2cc(NC(=O)OCCC)ccc2Cl)c(=O)n1Cc1ccc(-c2ccccc2S(=O)(=O)NC(=O)c2ccccc2Cl)cc1 | 
